Where a SMILES comes first, the peptide text is derived from it.
How the values were obtained:
[1] = biological target: T1, Kappa-type opioid receptor (Rattus norvegicus, UniProt P34975); test: Binding affinity towards Opioid receptor kappa 1 expressed in CHO cells was determined by using [3H]diprenorphine as radioligand; assay type: cell-based
Outline: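 Competition binding at room temperature on CHO cells stably expressing cloned rat κ (radioligand [³H]diprenorphine, KD 0.45 nM), rat μ ([³H]DAMGO, KD 0.49 nM) or mouse δ ([³H]DPDPE, KD 1.76 nM) receptors. Peptidase inhibitors (10 μM bestatin, 30 μM captopril, 50 μM L-leucyl-L-leucine) and 3 mM Mg²⁺ present. Nonspecific binding defined with 10 μM Dyn A-(1–13)NH₂, DAMGO or DPDPE respectively. Logistic fit for IC50; Ki via Cheng–Prusoff; mean ± SEM, ≥3 assays.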

[2] = biological target: Mu-type opioid receptor (Rattus norvegicus, UniProt P33535); test: Binding affinity towards Opioid receptor mu 1 expressed in CHO cells was determined by using[3H]DAMGO as radioligand; assay type: cell-based
[3] = biological target: Delta-type opioid receptor (Mus musculus, UniProt P32300); test: Binding affinity towards opioid receptor delta 1 expressed in CHO cells was determined by using [3H]DPDPE as radioligand; assay type: cell-based
[4] = biological target: T1, Kappa-type opioid receptor; test: Inhibition of forskolin-stimulated adenylyl cyclase activity by compound in CHO cells expressing Opioid receptor kappa 1; assay type: functional, cell-based
Outline: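 CHO cells stably expressing cloned rat κ receptor were incubated 40 min at 37 °C with 50 μM forskolin and various peptide concentrations. RO20-1724 (50 μM) and peptidase inhibitors (bestatin, captopril, L-leucyl-L-leucine) were present. [³H]cAMP was counted, with [¹⁴C]cAMP added for recovery correction and counts corrected for crossover. Mean ± SEM of 2–3 separate assays.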

Sequence of Mu-type opioid receptor (P33535 whole entry): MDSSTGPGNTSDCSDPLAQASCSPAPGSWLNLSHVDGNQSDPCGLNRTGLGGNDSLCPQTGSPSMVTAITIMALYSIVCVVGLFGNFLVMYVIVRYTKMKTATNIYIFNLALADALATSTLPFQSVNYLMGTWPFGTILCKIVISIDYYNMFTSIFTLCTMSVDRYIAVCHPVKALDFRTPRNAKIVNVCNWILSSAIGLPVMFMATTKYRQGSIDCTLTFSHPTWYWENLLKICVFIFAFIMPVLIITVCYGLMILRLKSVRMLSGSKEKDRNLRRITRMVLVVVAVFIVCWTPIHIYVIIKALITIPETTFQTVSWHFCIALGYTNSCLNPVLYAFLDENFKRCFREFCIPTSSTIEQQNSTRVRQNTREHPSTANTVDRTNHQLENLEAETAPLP
T1 sequence (P34975 whole entry): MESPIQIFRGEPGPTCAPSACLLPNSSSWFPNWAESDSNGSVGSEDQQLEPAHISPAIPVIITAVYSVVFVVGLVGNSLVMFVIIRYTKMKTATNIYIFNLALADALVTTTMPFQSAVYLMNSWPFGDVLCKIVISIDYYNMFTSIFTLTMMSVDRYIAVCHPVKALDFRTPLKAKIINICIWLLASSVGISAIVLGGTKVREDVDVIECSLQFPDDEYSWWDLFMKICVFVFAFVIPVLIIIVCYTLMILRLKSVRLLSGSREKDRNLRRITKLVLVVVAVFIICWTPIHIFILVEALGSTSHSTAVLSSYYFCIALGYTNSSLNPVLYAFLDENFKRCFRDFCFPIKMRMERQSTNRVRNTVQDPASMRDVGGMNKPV
Sequence of Delta-type opioid receptor (P32300 whole entry): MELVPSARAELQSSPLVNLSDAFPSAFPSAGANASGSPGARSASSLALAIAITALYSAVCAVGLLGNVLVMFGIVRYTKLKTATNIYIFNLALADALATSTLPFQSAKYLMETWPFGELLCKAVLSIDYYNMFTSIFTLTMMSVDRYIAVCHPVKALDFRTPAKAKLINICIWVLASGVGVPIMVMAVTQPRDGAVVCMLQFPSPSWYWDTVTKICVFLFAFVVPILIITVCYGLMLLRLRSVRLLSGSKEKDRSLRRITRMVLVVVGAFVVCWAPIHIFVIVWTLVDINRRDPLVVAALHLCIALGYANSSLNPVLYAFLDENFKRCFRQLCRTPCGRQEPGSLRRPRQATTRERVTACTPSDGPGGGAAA

| Structure (SMILES) | Ki [1] [nM] | Ki [2] [nM] | Ki [3] [nM] | EC50 [4] [nM] |
| --- | --- | --- | --- | --- |
| CC[C@H](C)[C@H](NC(=O)[C@H](CCCN=C(N)N)NC(=O)[C@H](CCCN=C(N)N)NC(=O)[C@H](CC(C)C)NC(=O)[C@H](Cc1ccccc1)NC(=O)CNC(=O)CNC(=O)[C@@H](N)Cc1ccc(O)cc1)C(=O)N[C@@H](CCCN=C(N)N)C(=O)N1CCC[C@H]1C(=O)N[C@@H](CCCCN)C(N)=O | 0.14 |  |  |  |
| CC[C@H](C)[C@H](NC(=O)[C@H](CCCN=C(N)N)NC(=O)[C@H](CCCN=C(N)N)NC(=O)[C@@H]1CNC(=O)C[C@@H](NC(=O)[C@@H](N)Cc2ccc(O)cc2)C(=O)N[C@@H](C)C(=O)N[C@@H](Cc2ccccc2)C(=O)N1)C(=O)N[C@@H](CCCN=C(N)N)C(=O)N1CCC[C@H]1C(=O)N[C@@H](CCCCN)C(N)=O | 1.1 | 2.52 | 30.8 | 0.65 |
| CC[C@H](C)[C@H](NC(=O)[C@H](CCCNC(=N)N)NC(=O)[C@H](CCCNC(=N)N)NC(=O)[C@H](CC(C)C)NC(=O)[C@H](Cc1ccccc1)NC(=O)[C@H](C)NC(=O)CNC(=O)[C@@H](N)Cc1ccc(O)cc1)C(=O)N[C@@H](CCCNC(=N)N)C(=O)N1CCC[C@H]1C(=O)N[C@@H](CCCCN)C(N)=O | 0.26 | 16.4 |  |  |
| CC[C@H](C)[C@H](NC(=O)[C@H](CCCN=C(N)N)NC(=O)[C@H](CCCN=C(N)N)NC(=O)[C@@H]1CNC(=O)C[C@@H](NC(=O)[C@@H](N)Cc2ccc(O)cc2)C(=O)N[C@H](Cc2c[nH]c3ccccc23)C(=O)N[C@@H](Cc2ccccc2)C(=O)N1)C(=O)N[C@@H](CCCN=C(N)N)C(=O)N1CCC[C@H]1C(=O)N[C@@H](CCCCN)C(N)=O | 2.25 | 7.27 | 949 | 12 |
| CC[C@H](C)[C@H](NC(=O)[C@H](CCCN=C(N)N)NC(=O)[C@H](CCCN=C(N)N)NC(=O)[C@H](CN)NC(=O)[C@H](Cc1ccccc1)NC(=O)[C@H](Cc1c[nH]c2ccccc12)NC(=O)[C@@H](CC(=O)O)NC(=O)[C@@H](N)Cc1ccc(O)cc1)C(=O)N[C@@H](CCCN=C(N)N)C(=O)N1CCC[C@H]1C(=O)N[C@@H](CCCCN)C(N)=O | 1.34 | 3.41 | 927 |  |
| CC[C@H](C)[C@H](NC(=O)[C@H](CCCN=C(N)N)NC(=O)[C@H](CCCN=C(N)N)NC(=O)[C@H](CN)NC(=O)[C@H](Cc1ccccc1)NC(=O)[C@@H](C)NC(=O)[C@@H](CC(=O)O)NC(=O)[C@@H](N)Cc1ccc(O)cc1)C(=O)N[C@@H](CCCN=C(N)N)C(=O)N1CCC[C@H]1C(=O)N[C@@H](CCCCN)C(N)=O | 6.12 | 4.21 | 959 |  |
| CC[C@H](C)[C@H](NC(=O)[C@H](CCCN=C(N)N)NC(=O)[C@H](CCCN=C(N)N)NC(=O)[C@@H]1CNC(=O)C[C@@H](NC(=O)[C@@H](N)Cc2ccc(O)cc2)C(=O)NCC(=O)N[C@@H](Cc2ccccc2)C(=O)N1)C(=O)N[C@@H](CCCN=C(N)N)C(=O)N1CCC[C@H]1C(=O)N[C@@H](CCCCN)C(N)=O | 0.46 | 0.52 | 5.1 | 0.39 |
| CC[C@H](C)[C@H](NC(=O)[C@H](CCCN=C(N)N)NC(=O)[C@H](CCCN=C(N)N)NC(=O)[C@H](CC(C)C)NC(=O)[C@H](Cc1ccccc1)NC(=O)[C@H](Cc1c[nH]c2ccccc12)NC(=O)CNC(=O)[C@@H](N)Cc1ccc(O)cc1)C(=O)N[C@@H](CCCN=C(N)N)C(=O)N1CCC[C@H]1C(=O)N[C@@H](CCCCN)C(N)=O | 1.56 | 42.7 | 168 |  |
| CC[C@H](C)[C@H](NC(=O)[C@H](CCCN=C(N)N)NC(=O)[C@H](CCCN=C(N)N)NC(=O)[C@H](CN)NC(=O)[C@H](Cc1ccccc1)NC(=O)CNC(=O)[C@@H](CC(=O)O)NC(=O)[C@@H](N)Cc1ccc(O)cc1)C(=O)N[C@@H](CCCN=C(N)N)C(=O)N1CCC[C@H]1C(=O)N[C@@H](CCCCN)C(N)=O | 1.59 | 0.22 | 11.6 |  |
| CC[C@H](C)[C@H](NC(=O)[C@H](CCCNC(=N)N)NC(=O)[C@H](CCCNC(=N)N)NC(=O)[C@@H]1CNC(=O)C[C@@H](NC(=O)[C@@H](N)Cc2ccc(O)cc2)C(=O)N[C@@H](Cc2c[nH]c3ccccc23)C(=O)N[C@@H](Cc2ccccc2)C(=O)N1)C(=O)N[C@@H](CCCNC(=N)N)C(=O)N1CCC[C@H]1C(=O)N[C@@H](CCCCN)C(N)=O | 1.33 | 2.09 | 7070 | 4.19 |
| CC[C@H](C)[C@H](NC(=O)[C@H](CCCN=C(N)N)NC(=O)[C@H](CCCN=C(N)N)NC(=O)[C@H](CC(C)C)NC(=O)[C@H](Cc1ccccc1)NC(=O)CNC(=O)CNC(=O)[C@@H](N)Cc1ccc(O)cc1)C(=O)N[C@@H](CCCN=C(N)N)C(=O)N1CCC[C@H]1C(=O)N[C@@H](CCCCN)C(=O)N[C@@H](CC(C)C)C(=O)N[C@@H](CCCCN)C(N)=O | 0.39 | 1.88 | 6.07 |  |
| CC[C@H](C)[C@H](NC(=O)[C@H](CCCNC(=N)N)NC(=O)[C@H](CCCNC(=N)N)NC(=O)[C@H](CC(C)C)NC(=O)[C@H](Cc1ccccc1)NC(=O)[C@@H](C)NC(=O)CNC(=O)[C@@H](N)Cc1ccc(O)cc1)C(=O)N[C@@H](CCCNC(=N)N)C(=O)N1CCC[C@H]1C(=O)N[C@@H](CCCCN)C(N)=O | 0.34 | 19.8 |  |  |
| CC[C@H](C)[C@H](NC(=O)[C@H](CCCN=C(N)N)NC(=O)[C@H](CCCN=C(N)N)NC(=O)[C@H](CN)NC(=O)[C@H](Cc1ccccc1)NC(=O)[C@@H](Cc1c[nH]c2ccccc12)NC(=O)[C@@H](CC(=O)O)NC(=O)[C@@H](N)Cc1ccc(O)cc1)C(=O)N[C@@H](CCCN=C(N)N)C(=O)N1CCC[C@H]1C(=O)N[C@@H](CCCCN)C(N)=O | 1.26 | 4.57 | 813 |  |
| CC[C@H](C)[C@H](NC(=O)[C@H](CCCNC(=N)N)NC(=O)[C@H](CCCNC(=N)N)NC(=O)[C@@H]1CNC(=O)C[C@@H](NC(=O)[C@@H](N)Cc2ccc(O)cc2)C(=O)N2CCC[C@H]2C(=O)N[C@@H](Cc2ccccc2)C(=O)N1)C(=O)N[C@@H](CCCNC(=N)N)C(=O)N1CCC[C@H]1C(=O)N[C@@H](CCCCN)C(N)=O | 9.03 | 125 | > 10000 | 153 |
| CC[C@H](C)[C@H](NC(=O)[C@H](CCCN=C(N)N)NC(=O)[C@H](CCCN=C(N)N)NC(=O)[C@H](CN)NC(=O)[C@H](Cc1ccccc1)NC(=O)CNC(=O)[C@@H](CC(=O)O)NC(=O)[C@@H](N)Cc1ccc(O)cc1)C(=O)N[C@@H](CCCN=C(N)N)C(=O)N1CCC[C@H]1C(=O)N[C@@H](CCCCN)C(=O)N[C@@H](CC(C)C)C(=O)N[C@@H](CCCCN)C(N)=O | 0.2 | 0.26 | 3.9 |  |
| CC[C@H](C)[C@H](NC(=O)[C@H](CCCNC(=N)N)NC(=O)[C@H](CCCNC(=N)N)NC(=O)[C@@H]1CNC(=O)C[C@@H](NC(=O)[C@@H](N)Cc2ccc(O)cc2)C(=O)N[C@H](C)C(=O)N[C@@H](Cc2ccccc2)C(=O)N1)C(=O)N[C@@H](CCCNC(=N)N)C(=O)N1CCC[C@H]1C(=O)N[C@@H](CCCCN)C(N)=O | 0.21 | 3.89 | 139 | 0.54 |
| CC[C@H](C)[C@H](NC(=O)[C@H](CCCN=C(N)N)NC(=O)[C@H](CCCN=C(N)N)NC(=O)[C@H](CN)NC(=O)[C@H](Cc1ccccc1)NC(=O)[C@H](C)NC(=O)[C@@H](CC(=O)O)NC(=O)[C@@H](N)Cc1ccc(O)cc1)C(=O)N[C@@H](CCCN=C(N)N)C(=O)N1CCC[C@H]1C(=O)N[C@@H](CCCCN)C(N)=O | 0.86 | 2.02 | 55.1 |  |
| CC[C@H](C)[C@H](NC(=O)[C@H](CCCNC(=N)N)NC(=O)[C@H](CCCNC(=N)N)NC(=O)[C@H](CC(C)C)NC(=O)[C@H](Cc1ccccc1)NC(=O)[C@@H](Cc1c[nH]c2ccccc12)NC(=O)CNC(=O)[C@@H](N)Cc1ccc(O)cc1)C(=O)N[C@@H](CCCNC(=N)N)C(=O)N1CCC[C@H]1C(=O)N[C@@H](CCCCN)C(N)=O | 5.41 | 45.9 | 1080 |  |
| CC[C@H](C)[C@H](NC(=O)[C@H](CCCN=C(N)N)NC(=O)[C@H](CCCN=C(N)N)NC(=O)[C@@H]1CNC(=O)C[C@@H](NC(=O)[C@@H](N)Cc2ccc(O)cc2)C(=O)NCC(=O)N[C@@H](Cc2ccccc2)C(=O)N1)C(=O)N[C@@H](CCCN=C(N)N)C(=O)N1CCC[C@H]1C(=O)N[C@@H](CCCCN)C(=O)N[C@@H](CC(C)C)C(=O)N[C@@H](CCCCN)C(N)=O (HELM PEPTIDE1{Y.[dD].G.F.[O=C([C@H](CN[*:3])N[*:1])[*:2]].R.R.I.R.P.K.L.K.[am]}$PEPTIDE1,PEPTIDE1,2:R3-5:R3$$$V2.0) | 0.16 | 1.17 | 3.31 |  |
